ChEMBL document CHEMBL4689842, “EUbOPEN Chemogenomics Library wave 1” (2021)

System: HEK-293T
Assay: Multiplex assay against HEK293T;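 on Population Tubulin-Different-Phenotype (%): share of the cells with healthy nuclei that show this phenotype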
Assay type: toxicity, cell-based
Settings: human
Summary of the method: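 Tubulin, mitochondrial-mass and membrane-permeability phenotypes are per cents of healthy-nucleus cells. Cells were gated by CellPathfinder machine learning into Hoechst high-intensity objects or normal cells, normal cells into healthy, pyknosed or fragmented nuclei, and pyknosed cells into mitotic or apoptotic. Before that, live cells stained at seeding with Hoechst33342, BioTracker Green Microtubule Cytoskeleton Dye, MitoTracker Red and Annexin V Alexa Fluor 680 were imaged on a CQ1 microscope at 37°C and 5% CO2 after compound addition.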

[1] = 12 h, 1 µM, compound concentration 1 uM, replicate 1
[2] = 12 h, 1 µM, compound concentration 1 uM, replicate 2
[3] = 12 h, 10 µM, compound concentration 10 uM, replicate 1
[4] = 12 h, 10 µM, compound concentration 10 uM, replicate 2
[5] = 24 h, 1 µM, compound concentration 1 uM, replicate 1
[6] = 24 h, 1 µM, compound concentration 1 uM, replicate 2
[7] = 24 h, 10 µM, compound concentration 10 uM, replicate 1
[8] = 24 h, 10 µM, compound concentration 10 uM, replicate 2

Compound: COc1ccc(S(=O)(=O)N(CCO)c2ccccc2CN(C)C/C=C/c2ccc(Cl)cc2)cc1.O=P(O)(O)O
- Population Apoptotic (%) [1]: 42%
- Population Fragmented Nuclei (%) [1]: 11%
- Population Healthy Nuclei (%) [1]: 28%
- Population Hoechst High Intensity Objects (%) [1]: 16%
- Population Membrane Permeable-Phenotype (%) [1]: 6%
- Population Mitochondria Different-Phenotype (%) [1]: 79%
- Population Mitotic Cells (%) [1]: 57%
- Population Normal (%) [1]: 83%
- Population Pyknosed Nuclei (%) [1]: 59%
- Population Tubulin-Different-Phenotype (%) [1]: 87%
- Total Cell Count [1]: 585
- Population Apoptotic (%) [2]: 35%
- Population Fragmented Nuclei (%) [2]: 1%
- Population Healthy Nuclei (%) [2]: 67%
- Population Hoechst High Intensity Objects (%) [2]: 7%
- Population Membrane Permeable-Phenotype (%) [2]: 3%
- Population Mitochondria Different-Phenotype (%) [2]: 90%
- Population Mitotic Cells (%) [2]: 64%
- Population Normal (%) [2]: 92%
- Population Pyknosed Nuclei (%) [2]: 30%
- Population Tubulin-Different-Phenotype (%) [2]: 90%
- Total Cell Count [2]: 929
- Population Apoptotic (%) [3]: 14%
- Population Fragmented Nuclei (%) [3]: 11%
- Population Healthy Nuclei (%) [3]: 67%
- Population Hoechst High Intensity Objects (%) [3]: 8%
- Population Membrane Permeable-Phenotype (%) [3]: 6%
- Population Mitochondria Different-Phenotype (%) [3]: 9%
- Population Mitotic Cells (%) [3]: 85%
- Population Normal (%) [3]: 91%
- Population Pyknosed Nuclei (%) [3]: 21%
- Population Tubulin-Different-Phenotype (%) [3]: 25%
- Total Cell Count [3]: 633
- Population Apoptotic (%) [4]: 13%
- Population Fragmented Nuclei (%) [4]: 6%
- Population Healthy Nuclei (%) [4]: 87%
- Population Hoechst High Intensity Objects (%) [4]: 3%
- Population Mitochondria Different-Phenotype (%) [4]: 21%
- Population Mitotic Cells (%) [4]: 86%
- Population Normal (%) [4]: 96%
- Population Pyknosed Nuclei (%) [4]: 6%
- Population Tubulin-Different-Phenotype (%) [4]: 36%
- Total Cell Count [4]: 1412
- Population Apoptotic (%) [5]: 61%
- Population Fragmented Nuclei (%) [5]: 13%
- Population Healthy Nuclei (%) [5]: 25%
- Population Hoechst High Intensity Objects (%) [5]: 18%
- Population Membrane Permeable-Phenotype (%) [5]: 7%
- Population Mitochondria Different-Phenotype (%) [5]: 81%
- Population Mitotic Cells (%) [5]: 38%
- Population Normal (%) [5]: 81%
- Population Pyknosed Nuclei (%) [5]: 60%
- Population Tubulin-Different-Phenotype (%) [5]: 85%
- Total Cell Count [5]: 551
- Population Apoptotic (%) [6]: 43%
- Population Fragmented Nuclei (%) [6]: 1%
- Population Healthy Nuclei (%) [6]: 59%
- Population Hoechst High Intensity Objects (%) [6]: 10%
- Population Membrane Permeable-Phenotype (%) [6]: 2%
- Population Mitochondria Different-Phenotype (%) [6]: 95%
- Population Mitotic Cells (%) [6]: 56%
- Population Normal (%) [6]: 89%
- Population Pyknosed Nuclei (%) [6]: 38%
- Population Tubulin-Different-Phenotype (%) [6]: 77%
- Total Cell Count [6]: 913
- Population Apoptotic (%) [7]: 17%
- Population Fragmented Nuclei (%) [7]: 8%
- Population Healthy Nuclei (%) [7]: 80%
- Population Hoechst High Intensity Objects (%) [7]: 6%
- Population Membrane Permeable-Phenotype (%) [7]: 10%
- Population Mitochondria Different-Phenotype (%) [7]: 8%
- Population Mitotic Cells (%) [7]: 82%
- Population Normal (%) [7]: 93%
- Population Pyknosed Nuclei (%) [7]: 11%
- Population Tubulin-Different-Phenotype (%) [7]: 31%
- Total Cell Count [7]: 745
- Population Apoptotic (%) [8]: 5%
- Population Fragmented Nuclei (%) [8]: 15%
- Population Hoechst High Intensity Objects (%) [8]: 2%
- Population Mitotic Cells (%) [8]: 94%
- Population Normal (%) [8]: 97%
- Population Pyknosed Nuclei (%) [8]: 4%
- Population Tubulin-Different-Phenotype (%) [8]: 37%
- Total Cell Count [8]: 2203

Compound: COc1cc2ncnc(Nc3ccc(F)c(Cl)c3)c2cc1NC(=O)/C=C/CN1CCCCC1 [DACOMITINIB ANHYDROUS]
- Population Apoptotic (%) [1]: 34%
- Population Fragmented Nuclei (%) [1]: 28%
- Population Healthy Nuclei (%) [1]: 32%
- Population Hoechst High Intensity Objects (%) [1]: 24%
- Population Membrane Permeable-Phenotype (%) [1]: 18%
- Population Mitochondria Different-Phenotype (%) [1]: 41%
- Population Mitotic Cells (%) [1]: 65%
- Population Normal (%) [1]: 75%
- Population Pyknosed Nuclei (%) [1]: 38%
- Population Tubulin-Different-Phenotype (%) [1]: 72%
- Total Cell Count [1]: 554
- Population Apoptotic (%) [2]: 13%
- Population Fragmented Nuclei (%) [2]: 5%
- Population Healthy Nuclei (%) [2]: 83%
- Population Hoechst High Intensity Objects (%) [2]: 4%
- Population Membrane Permeable-Phenotype (%) [2]: 7%
- Population Mitochondria Different-Phenotype (%) [2]: 36%
- Population Mitotic Cells (%) [2]: 86%
- Population Normal (%) [2]: 95%
- Population Pyknosed Nuclei (%) [2]: 10%
- Population Tubulin-Different-Phenotype (%) [2]: 66%
- Total Cell Count [2]: 1314
- Population Apoptotic (%) [3]: 14%
- Population Fragmented Nuclei (%) [3]: 14%
- Population Healthy Nuclei (%) [3]: 69%
- Population Hoechst High Intensity Objects (%) [3]: 12%
- Population Membrane Permeable-Phenotype (%) [3]: 4%
- Population Mitochondria Different-Phenotype (%) [3]: 6%
- Population Mitotic Cells (%) [3]: 85%
- Population Normal (%) [3]: 87%
- Population Pyknosed Nuclei (%) [3]: 15%
- Population Tubulin-Different-Phenotype (%) [3]: 5%
- Total Cell Count [3]: 670
- Population Apoptotic (%) [4]: 12%
- Population Fragmented Nuclei (%) [4]: 5%
- Population Healthy Nuclei (%) [4]: 89%
- Population Hoechst High Intensity Objects (%) [4]: 2%
- Population Membrane Permeable-Phenotype (%) [4]: 2%
- Population Mitochondria Different-Phenotype (%) [4]: 11%
- Population Mitotic Cells (%) [4]: 87%
- Population Normal (%) [4]: 97%
- Population Pyknosed Nuclei (%) [4]: 5%
- Population Tubulin-Different-Phenotype (%) [4]: 6%
- Total Cell Count [4]: 1444
- Population Apoptotic (%) [5]: 39%
- Population Fragmented Nuclei (%) [5]: 27%
- Population Healthy Nuclei (%) [5]: 34%
- Population Hoechst High Intensity Objects (%) [5]: 22%
- Population Membrane Permeable-Phenotype (%) [5]: 9%
- Population Mitochondria Different-Phenotype (%) [5]: 63%
- Population Mitotic Cells (%) [5]: 60%
- Population Normal (%) [5]: 77%
- Population Pyknosed Nuclei (%) [5]: 37%
- Population Tubulin-Different-Phenotype (%) [5]: 73%
- Total Cell Count [5]: 532
- Population Apoptotic (%) [6]: 6%
- Population Fragmented Nuclei (%) [6]: 16%
- Population Healthy Nuclei (%) [6]: 79%
- Population Hoechst High Intensity Objects (%) [6]: 3%
- Population Membrane Permeable-Phenotype (%) [6]: 6%
- Population Mitochondria Different-Phenotype (%) [6]: 13%
- Population Mitotic Cells (%) [6]: 93%
- Population Normal (%) [6]: 96%
- Population Pyknosed Nuclei (%) [6]: 4%
- Population Tubulin-Different-Phenotype (%) [6]: 54%
- Total Cell Count [6]: 1906
- Population Apoptotic (%) [7]: 18%
- Population Fragmented Nuclei (%) [7]: 11%
- Population Healthy Nuclei (%) [7]: 79%
- Population Hoechst High Intensity Objects (%) [7]: 6%
- Population Membrane Permeable-Phenotype (%) [7]: 10%
- Population Mitochondria Different-Phenotype (%) [7]: 3%
- Population Mitotic Cells (%) [7]: 81%
- Population Normal (%) [7]: 94%
- Population Pyknosed Nuclei (%) [7]: 9%
- Population Tubulin-Different-Phenotype (%) [7]: 10%
- Total Cell Count [7]: 800
- Population Apoptotic (%) [8]: 4%
- Population Fragmented Nuclei (%) [8]: 18%
- Population Healthy Nuclei (%) [8]: 78%
- Population Hoechst High Intensity Objects (%) [8]: 2%
- Population Membrane Permeable-Phenotype (%) [8]: 4%
- Population Mitochondria Different-Phenotype (%) [8]: 1%
- Population Mitotic Cells (%) [8]: 95%
- Population Normal (%) [8]: 97%
- Population Pyknosed Nuclei (%) [8]: 2%
- Population Tubulin-Different-Phenotype (%) [8]: 5%
- Total Cell Count [8]: 2468

Compound: COc1ccc(-c2ccc3c(N4CCOCC4)nc(N4C[C@@H](C)O[C@@H](C)C4)nc3n2)cc1CO [Ku-0063794]
- Population Apoptotic (%) [1]: 17%
- Population Fragmented Nuclei (%) [1]: 21%
- Population Healthy Nuclei (%) [1]: 63%
- Population Hoechst High Intensity Objects (%) [1]: 20%
- Population Membrane Permeable-Phenotype (%) [1]: 6%
- Population Mitochondria Different-Phenotype (%) [1]: 3%
- Population Mitotic Cells (%) [1]: 82%
- Population Normal (%) [1]: 79%
- Population Pyknosed Nuclei (%) [1]: 14%
- Population Tubulin-Different-Phenotype (%) [1]: 3%
- Total Cell Count [1]: 492
- Population Apoptotic (%) [2]: 8%
- Population Fragmented Nuclei (%) [2]: 12%
- Population Healthy Nuclei (%) [2]: 82%
- Population Hoechst High Intensity Objects (%) [2]: 2%
- Population Membrane Permeable-Phenotype (%) [2]: 1%
- Population Mitochondria Different-Phenotype (%) [2]: 4%
- Population Mitotic Cells (%) [2]: 91%
- Population Normal (%) [2]: 97%
- Population Pyknosed Nuclei (%) [2]: 4%
- Population Tubulin-Different-Phenotype (%) [2]: 5%
- Total Cell Count [2]: 1701
- Population Apoptotic (%) [3]: 41%
- Population Fragmented Nuclei (%) [3]: 31%
- Population Healthy Nuclei (%) [3]: 63%
- Population Hoechst High Intensity Objects (%) [3]: 52%
- Population Membrane Permeable-Phenotype (%) [3]: 11%
- Population Mitochondria Different-Phenotype (%) [3]: 10%
- Population Mitotic Cells (%) [3]: 58%
- Population Normal (%) [3]: 47%
- Population Pyknosed Nuclei (%) [3]: 4%
- Population Tubulin-Different-Phenotype (%) [3]: 12%
- Total Cell Count [3]: 726
- Population Apoptotic (%) [4]: 40%
- Population Fragmented Nuclei (%) [4]: 11%
- Population Healthy Nuclei (%) [4]: 87%
- Population Hoechst High Intensity Objects (%) [4]: 27%
- Population Membrane Permeable-Phenotype (%) [4]: 4%
- Population Mitochondria Different-Phenotype (%) [4]: 15%
- Population Mitotic Cells (%) [4]: 60%
- Population Normal (%) [4]: 72%
- Population Pyknosed Nuclei (%) [4]: 1%
- Population Tubulin-Different-Phenotype (%) [4]: 17%
- Total Cell Count [4]: 1160
- Population Apoptotic (%) [5]: 19%
- Population Fragmented Nuclei (%) [5]: 19%
- Population Healthy Nuclei (%) [5]: 71%
- Population Hoechst High Intensity Objects (%) [5]: 11%
- Population Membrane Permeable-Phenotype (%) [5]: 8%
- Population Mitochondria Different-Phenotype (%) [5]: 2%
- Population Mitotic Cells (%) [5]: 80%
- Population Normal (%) [5]: 88%
- Population Pyknosed Nuclei (%) [5]: 8%
- Population Tubulin-Different-Phenotype (%) [5]: 7%
- Total Cell Count [5]: 554
- Population Apoptotic (%) [6]: 12%
- Population Fragmented Nuclei (%) [6]: 33%
- Population Healthy Nuclei (%) [6]: 64%
- Population Hoechst High Intensity Objects (%) [6]: 4%
- Population Membrane Permeable-Phenotype (%) [6]: 5%
- Population Mitochondria Different-Phenotype (%) [6]: 0%
- Population Mitotic Cells (%) [6]: 87%
- Population Normal (%) [6]: 95%
- Population Pyknosed Nuclei (%) [6]: 1%
- Population Tubulin-Different-Phenotype (%) [6]: 6%
- Total Cell Count [6]: 2828
- Population Apoptotic (%) [7]: 27%
- Population Fragmented Nuclei (%) [7]: 31%
- Population Healthy Nuclei (%) [7]: 65%
- Population Hoechst High Intensity Objects (%) [7]: 52%
- Population Membrane Permeable-Phenotype (%) [7]: 11%
- Population Mitochondria Different-Phenotype (%) [7]: 9%
- Population Mitotic Cells (%) [7]: 72%
- Population Normal (%) [7]: 47%
- Population Pyknosed Nuclei (%) [7]: 3%
- Population Tubulin-Different-Phenotype (%) [7]: 17%
- Total Cell Count [7]: 759
- Population Apoptotic (%) [8]: 12%
- Population Fragmented Nuclei (%) [8]: 26%
- Population Healthy Nuclei (%) [8]: 71%
- Population Hoechst High Intensity Objects (%) [8]: 24%
- Population Membrane Permeable-Phenotype (%) [8]: 9%
- Population Mitochondria Different-Phenotype (%) [8]: 4%
- Population Mitotic Cells (%) [8]: 88%
- Population Normal (%) [8]: 75%
- Population Pyknosed Nuclei (%) [8]: 2%
- Population Tubulin-Different-Phenotype (%) [8]: 32%
- Total Cell Count [8]: 1535
